Data as given in ChEMBL document CHEMBL3407469, “Development of benzimidazole derivatives to inhibit HIV-1 replication through protecting APOBEC3G protein” (Eur J Med Chem, 2015).
Activity calls are given as the source filed them. The rule behind the calls is not given here.

How the values were obtained:
293T [1] = experiment: Inhibition of full-length X4 tropic HIV-1 clone pNL4-3 Vif/human APOBEC3G complex transfected in human 293T cells measured at 50 uM after 48 hrs by GFP-based fluorescence assay relative to control; type: cell-based
Summary of the method: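 This was the primary screen in 293T cells co-transfected with HA-Vif and A3G-GFP plasmids (Lipofectamine 2000) and given a single compound concentration. DMSO-only wells and A3G-GFP-only transfected wells served as controls. GFP was read after 48 h. A3G-GFP MFI fold change was scored as −, none or <1; +, 1–2; ++, 2–3; +++, >3.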

293T [2] = experiment: Inhibition of full-length X4 tropic HIV-1 clone pNL4-3 Vif binding to Cullin5 (unknown origin) transfected in human 293T cells measured at 50 uM after 48 hrs by co-immunoprecipitation assay; type: cell-based
Summary of the method: (§1)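 293T cells were transfected with HA-tagged Vif plus Flag-tagged EloC/EloB/Cul5 plasmids and treated with compound or DMSO. After 48 h, cells were lysed in IP lysis buffer. Lysates were incubated with anti-HA beads overnight at 4 °C and washed three times in lysis buffer before analysis of co-precipitated partners.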

Mus musculus [3] = experiment: Toxicity in Balb/c mouse assessed as effect on BUN level at 500 to 1000 mg/kg, ip; type: organism-based; parameters: dose 500-1000 mg/kg, route intraperitoneal; conditions: in vivo
Summary of the method: (§2)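 Male Balb/c mice aged 4–6 weeks were randomized into three groups (5 mice) and given a single intraperitoneal injection of 0, 500 or 1000 mg/kg. Body weight was followed for two weeks. On day 14, mice were sacrificed. Heart, liver, lung, spleen and kidney were fixed in 4% formaldehyde for H&E staining, and blood was analysed for AST, ALT, BUN and creatinine.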

[4] = tested on: Human immunodeficiency virus 1; experiment: Antiviral activity against X4 tropic HIV-1 clone pNL4-3 infected in H9 cells assessed as reduction in p24 antigen after 4 days by ELISA; type: functional, organism-based; conditions: Human immunodeficiency virus 1, pNL4-3, H9, 96 h
Mus musculus [5] = experiment: Toxicity in Balb/c mouse assessed as abnormality in lung at 500 to 1000 mg/kg, ip; type: organism-based; parameters: dose 500-1000 mg/kg, route intraperitoneal; conditions: in vivo; summary of the method: as §2
Mus musculus [6] = experiment: Toxicity in Balb/c mouse assessed as abnormality in kidney at 500 to 1000 mg/kg, ip; type: organism-based; parameters: dose 500-1000 mg/kg, route intraperitoneal; conditions: in vivo; summary of the method: as §2
[7] = Cytotoxicity against human H9 cells by MTS assay; type: cell-based
Mus musculus [8] = experiment: Toxicity in Balb/c mouse assessed as abnormality in liver at 500 to 1000 mg/kg, ip; type: organism-based; parameters: dose 500-1000 mg/kg, route intraperitoneal; conditions: in vivo; summary of the method: as §2
293T [9] = experiment: Inhibition of full-length X4 tropic HIV-1 clone pNL4-3 Vif binding to ElonginC (unknown origin) transfected in human 293T cells measured at 50 uM after 48 hrs by co-immunoprecipitation assay; type: cell-based; summary of the method: as §1
[10] = tested on: Human immunodeficiency virus 1; experiment: Antiviral activity against X4 tropic HIV-1 clone pNL4-3 infected in human PBMC cells assessed as reduction in p24 antigen at 0.00005 to 5 uM after 4 days by ELISA; type: functional, organism-based
Mus musculus [11] = experiment: Toxicity in Balb/c mouse assessed as effect on AST level at 500 to 1000 mg/kg, ip; type: organism-based; parameters: dose 500-1000 mg/kg, route intraperitoneal; conditions: in vivo; summary of the method: as §2
Mus musculus [12] = experiment: Toxicity in Balb/c mouse assessed as effect on CRE level at 500 to 1000 mg/kg, ip; type: organism-based; parameters: dose 500-1000 mg/kg, route intraperitoneal; conditions: in vivo; summary of the method: as §2
293T [13] = experiment: Inhibition of full-length X4 tropic HIV-1 clone pNL4-3 Vif binding to ElonginB (unknown origin) transfected in human 293T cells measured at 50 uM after 48 hrs by co-immunoprecipitation assay; type: cell-based; summary of the method: as §1
Mus musculus [14] = experiment: Toxicity in Balb/c mouse assessed as abnormality in heart at 500 to 1000 mg/kg, ip; type: organism-based; parameters: dose 500-1000 mg/kg, route intraperitoneal; conditions: in vivo; summary of the method: as §2
293T [15] = experiment: Inhibition of full-length X4 tropic HIV-1 clone pNL4-3 Vif/human APOBEC3G complex transfected in human 293T cells assessed as increase in cellular APOBEC3G level measured after 48 hrs by fluorescence microscopy relative to control; type: cell-based
Summary of the method: (§3)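 293T cells were co-transfected with Vif and A3G-GFP plasmids, then treated with DMSO or a dilution series of compound. After 48 h, A3G-GFP was measured as mean fluorescence intensity on a plate reader, by western blot, or by fluorescence microscopy, each compared with the DMSO control.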

293T [16] = experiment: Inhibition of full-length X4 tropic HIV-1 clone pNL4-3 Vif/human APOBEC3G complex transfected in human 293T cells assessed as increase in cellular APOBEC3G level measured after 48 hrs by Western blot analysis relative to control; type: cell-based; summary of the method: as §3
Mus musculus [17] = experiment: Toxicity in Balb/c mouse assessed as effect on ALT level at 500 to 1000 mg/kg, ip; type: organism-based; parameters: dose 500-1000 mg/kg, route intraperitoneal; conditions: in vivo; summary of the method: as §2
Mus musculus [18] = experiment: Toxicity in Balb/c mouse assessed as abnormality in spleen at 500 to 1000 mg/kg, ip; type: organism-based; parameters: dose 500-1000 mg/kg, route intraperitoneal; conditions: in vivo; summary of the method: as §2
Mus musculus [19] = experiment: Toxicity in Balb/c mouse assessed as change in body weight at 500 to 1000 mg/kg, ip; type: organism-based; parameters: dose 500-1000 mg/kg, route intraperitoneal; conditions: in vivo; summary of the method: as §2
[20] = (§4) Inhibition of purified X4 tropic HIV-1 clone pNL4-3 His tagged Vif binding to recombinant human APOBEC3G expressed in Escherichia coli BL21 assessed as reduction in max resonance unit at 9 uM preincubated with APOBEC3G for 30 mins by surface plasmon resonance method relative to untreated A3G protein control
Summary of the method: (§5)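 His-tagged Vif and A3G were expressed from pET32a in E. coli BL21 with 1 mM IPTG and purified on Ni-agarose (500 mM imidazole elution). Vif-His was immobilized on a CM5 chip in 10 mM acetate, pH 4.0, then blocked with 1 M ethanolamine. A3G-His was pre-incubated at 25 °C for 30 min with compound or DMSO in 10 mM PBS with 5% DMSO before injection. SPR binding was read as max resonance units.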

[21] = as §4, with “4” for “9”; summary of the method: as §5

SMILES | fold change (FC) (293T [1]) | inhibition (293T [2]) | Activity (Mus musculus [3]) | IC50 [4] [nM] | Activity (Mus musculus [5]) | Activity (Mus musculus [6]) | CC50 [7] [nM] | Activity (Mus musculus [8]) | inhibition (293T [9]) | Activity [10] | Activity (Mus musculus [11]) | Activity (Mus musculus [12]) | inhibition (293T [13]) | Activity (Mus musculus [14]) | inhibition (293T [15]) | inhibition (293T [16]) | Activity (Mus musculus [17]) | Activity (Mus musculus [18]) | Activity (Mus musculus [19]) | other results
COc1cc(/C=C(\C#N)c2nc3ccccc3[nH]2)ccc1O | > 3 | inactive | Non-toxic | 58 | Non-toxic | Non-toxic | > 50000 | Non-toxic | inactive | Active | Non-toxic | Non-toxic | inactive | Non-toxic | Dose-dependent effect | Dose-dependent effect | Non-toxic | Non-toxic | Non-toxic | inhibition [20]: 17%
CCN(CC)c1ccc(/C=C(\C#N)c2nc3ccccc3[nH]2)cc1 | > 3 | inactive | Non-toxic | 3.45 | Non-toxic | Non-toxic | > 50000 | Non-toxic | inactive | Active | Non-toxic | Non-toxic | inactive | Non-toxic | Dose-dependent effect | Dose-dependent effect | Non-toxic | Non-toxic | Non-toxic | inhibition [21]: 17%
